Test results as given in ChEMBL document CHEMBL2424551, “Synthesis, in vitro evaluation and molecular modelling of naphthalimide analogue as anticancer agents” (2013).
Active and inactive are the calls of the source. No cut-off for these calls is given here.

Tests used:
Assay type in all cases: functional
SW-620 = test: Growth inhibition of human SW620 cells at 10 uM after 48 hrs by SRB assay; details: SW-620, 48 h, read-out: GI
Procedure, shortened: (§1)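 NCI 60-cell-line screen with a single 10 µM dose. Cells are grown in RPMI 1640 with 5% FBS and 2 mM L-glutamine, plated at 5000–40,000 cells/well according to doubling time, and preincubated 24 h at 37 °C, 5% CO2; time-zero plates are TCA-fixed at that point. Drug exposure is 48 h. Adherent cells are fixed with cold TCA, stained with 0.4% SRB in 1% acetic acid and read at 515 nm. Percent growth is calculated relative to time-zero and untreated controls and reported as GI%.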

SNB-19 = test: Growth inhibition of human SNB19 cells at 10 uM after 48 hrs by SRB assay; details: SNB-19, 48 h, read-out: GI; procedure, shortened: as §1
OVCAR-3 = test: Growth inhibition of human OVCAR3 cells at 10 uM after 48 hrs by SRB assay; details: OVCAR-3, 48 h, read-out: GI
Procedure, shortened: (§2)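 Cells grown in RPMI 1640 with 5% FBS and 2 mM L-glutamine, plated at 5000–40,000 cells/well by doubling time and preincubated 24 h (37 °C, 5% CO2); a time-zero plate is TCA-fixed. Single dose added, then 48 h incubation. Fixed with cold TCA, stained with 0.4% SRB, dye solubilized in 10 mM Tris base, absorbance at 515 nm; percent growth vs time-zero and untreated control.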

MDA-MB-231 = test: Growth inhibition of human MDA-MB-231 cells at 10 uM after 48 hrs by SRB assay; details: MDA-MB-231, 48 h, read-out: GI; procedure, shortened: as §2
SR = test: Growth inhibition of human SR cells at 10 uM after 48 hrs by SRB assay; details: read-out: GI; procedure, shortened: as §1
M14 = test: Growth inhibition of human M14 cells at 10 uM after 48 hrs by SRB assay; details: M14, 48 h, read-out: GI; procedure, shortened: as §2
MOLT-4 = test: Growth inhibition of human MOLT4 cells at 10 uM after 48 hrs by SRB assay; details: MOLT-4, 48 h, read-out: GI; procedure, shortened: as §2
K562 = test: Growth inhibition of human K562 cells at 10 uM after 48 hrs by SRB assay; details: K562, 48 h, read-out: GI; procedure, shortened: as §2
UO-31 = test: Growth inhibition of human UO31 cells at 10 uM after 48 hrs by SRB assay; details: UO-31, 48 h, read-out: GI; procedure, shortened: as §1
SN12C = test: Growth inhibition of human SN12C cells at 10 uM after 48 hrs by SRB assay; details: read-out: GI; procedure, shortened: as §1
OVCAR-4 = test: Growth inhibition of human OVCAR4 cells at 10 uM after 48 hrs by SRB assay; details: OVCAR-4, 48 h, read-out: GI; procedure, shortened: as §2
SK-MEL-5 = test: Growth inhibition of human SK-MEL-5 cells at 10 uM after 48 hrs by SRB assay; details: SK-MEL-5, 48 h, read-out: GI; procedure, shortened: as §2
SK-MEL-28 = test: Growth inhibition of human SK-MEL-28 cells at 10 uM after 48 hrs by SRB assay; details: SK-MEL-28, 48 h, read-out: GI; procedure, shortened: as §2
[1] = Growth inhibition of human NCI-ADR-RES cells at 10 uM after 48 hrs by SRB assay; details: read-out: GI; procedure, shortened: as §2
HOP-62 = test: Growth inhibition of human HOP62 cells at 10 uM after 48 hrs by SRB assay; details: HOP-62, 48 h, read-out: GI; procedure, shortened: as §2
COLO 205 = test: Growth inhibition of human COLO205 cells at 10 uM after 48 hrs by SRB assay; details: COLO 205, 48 h, read-out: GI; procedure, shortened: as §2
SK-OV-3 = test: Growth inhibition of human SKOV3 cells at 10 uM after 48 hrs by SRB assay; details: SK-OV-3, 48 h, read-out: GI; procedure, shortened: as §1
SF-539 = test: Growth inhibition of human SF539 cells at 10 uM after 48 hrs by SRB assay; details: SF-539, 48 h, read-out: GI; procedure, shortened: as §2
MCF7 = test: Growth inhibition of human MCF7 cells at 10 uM after 48 hrs by SRB assay; details: MCF7, 48 h, read-out: GI; procedure, shortened: as §2
RPMI-8226 = test: Growth inhibition of human RPMI8226 cells at 10 uM after 48 hrs by SRB assay; details: RPMI-8226, 48 h, read-out: GI; procedure, shortened: as §2
MDA-MB-468 = test: Growth inhibition of human MDA-MB-468 cells at 10 uM after 48 hrs by SRB assay; procedure, shortened: as §2
DU-145 = test: Growth inhibition of human DU145 cells at 10 uM after 48 hrs by SRB assay; details: DU-145, 48 h, read-out: GI; procedure, shortened: as §2
CAKI-1 = test: Growth inhibition of human Caki1 cells at 10 uM after 48 hrs by SRB assay; details: CAKI-1, 48 h, read-out: GI; procedure, shortened: as §2
A549 = test: Growth inhibition of human A549 cells at 10 uM after 48 hrs by SRB assay; details: A549, 48 h, read-out: GI; procedure, shortened: as §2
[2] = Growth inhibition of human HCC2998 cells at 10 uM after 48 hrs by SRB assay; details: HCC 2998, 48 h, read-out: GI; procedure, shortened: as §2
HCT-15 = test: Growth inhibition of human HCT15 cells at 10 uM after 48 hrs by SRB assay; details: HCT-15, 48 h, read-out: GI; procedure, shortened: as §2
HL-60(TB) = test: Growth inhibition of human HL-60(TB) cells at 10 uM after 48 hrs by SRB assay; details: HL-60, 48 h, read-out: GI
Procedure, shortened: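 Single-concentration pass across the 60-line panel in RPMI 1640 with 5% FBS. Cells preincubated 24 h, then exposed 48 h at 37 °C, 5% CO2. Read by SRB staining with absorbance at 515 nm. Percent growth is taken relative to time-zero and untreated controls and reported as percent growth inhibition (GI %).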

A498 = test: Growth inhibition of human A498 cells at 10 uM after 48 hrs by SRB assay; details: A498, 48 h, read-out: GI; procedure, shortened: as §2
786-0 = test: Growth inhibition of human 786-0 cells at 10 uM after 48 hrs by SRB assay; details: 786-0, 48 h, read-out: GI; procedure, shortened: as §2
NCI-H460 = test: Growth inhibition of human NCI-H460 cells at 10 uM after 48 hrs by SRB assay; details: NCI-H460, 48 h, read-out: GI; procedure, shortened: as §2
NCI-H322M = test: Growth inhibition of human NCI-H322M cells at 10 uM after 48 hrs by SRB assay; details: read-out: GI; procedure, shortened: as §2
UACC-257 = test: Growth inhibition of human UACC257 cells at 10 uM after 48 hrs by SRB assay; details: UACC-257, 48 h, read-out: GI; procedure, shortened: as §1
SF-295 = test: Growth inhibition of human SF295 cells at 10 uM after 48 hrs by SRB assay; details: SF-295, 48 h, read-out: GI; procedure, shortened: as §2
SK-MEL-2 = test: Growth inhibition of human SK-MEL-2 cells at 10 uM after 48 hrs by SRB assay; details: SK-MEL-2, 48 h, read-out: GI; procedure, shortened: as §2

Row | Structure (SMILES) | inhibition of growth at 10 µM (SW-620) [%] | inhibition of growth at 10 µM (SNB-19) [%] | inhibition of growth at 10 µM (OVCAR-3) [%] | inhibition of growth at 10 µM (MDA-MB-231) [%] | inhibition of growth at 10 µM (M14) [%] | inhibition of growth at 10 µM (MOLT-4) [%] | inhibition of growth at 10 µM (K562) [%] | inhibition of growth at 10 µM (UO-31) [%] | inhibition of growth at 10 µM (SN12C) [%] | inhibition of growth at 10 µM (OVCAR-4) [%] | inhibition of growth at 10 µM (SK-MEL-5) [%] | inhibition of growth at 10 µM (SK-MEL-28) [%] | inhibition of growth at 10 µM [1] [%] | inhibition of growth at 10 µM (HOP-62) [%] | inhibition of growth at 10 µM (COLO 205) [%] | inhibition of growth at 10 µM (SK-OV-3) [%] | inhibition of growth at 10 µM (SF-539) [%] | inhibition of growth at 10 µM (MCF7) [%] | inhibition of growth at 10 µM (RPMI-8226) [%] | inhibition of growth at 10 µM (DU-145) [%] | other results
1 | O=c1c2cccc3c(NC4CCCCC4)ccc(c32)c2nc3ccccc3n12 | < 20 | < 20 | < 20 | < 20 | < 20 | 50.2 | 33.1 | 58.6 | < 20 | < 20 | 33.9 | < 20 | < 20 | < 20 | 24.4 | < 20 | < 20 | 86.5 | 24.4 | < 20 | inhibition of growth at 10 µM (SR): 98.9%; growth inhibition (GI) (MDA-MB-468): Active; inhibition of growth at 10 µM (CAKI-1): 52.8%; inhibition of growth at 10 µM (A549): 33.5%; inhibition of growth at 10 µM [2]: 48.3%; inhibition of growth at 10 µM (HCT-15): 25.2%; inhibition of growth at 10 µM (HL-60(TB)): 37.4%; inhibition of growth at 10 µM (A498): < 20%; inhibition of growth at 10 µM (786-0): < 20%; inhibition of growth at 10 µM (NCI-H460): 65.3%; inhibition of growth at 10 µM (NCI-H322M): < 20%
2 | O=c1c2cccc3c(NCCO)ccc(c32)c2nc3ccccc3n12 | < 20 | < 20 | < 20 | < 20 | < 20 | < 20 | < 20 | 38.3 | < 20 | < 20 | 20.2 | < 20 | < 20 | < 20 | < 20 | < 20 | < 20 | 57.5 | 28.6 | < 20 | inhibition of growth at 10 µM (UACC-257): < 20%; inhibition of growth at 10 µM (SF-295): < 20%; inhibition of growth at 10 µM (SK-MEL-2): < 20%; inhibition of growth at 10 µM (MDA-MB-468; MDA-MB-468, 48 h, read-out: GI): 81.1%; inhibition of growth at 10 µM (CAKI-1): < 20%; inhibition of growth at 10 µM (A549): < 20%; inhibition of growth at 10 µM [2]: < 20%; inhibition of growth at 10 µM (HCT-15): < 20%; inhibition of growth at 10 µM (HL-60(TB)): < 20%; inhibition of growth at 10 µM (A498): 32.9%; inhibition of growth at 10 µM (786-0): < 20%; inhibition of growth at 10 µM (NCI-H460): 42.8%; inhibition of growth at 10 µM (NCI-H322M): < 20%
3 | O=c1c2cccc3c(Nc4c(F)cccc4F)ccc(c32)c2nc3ccccc3n12 | < 20 | < 20 | < 20 | < 20 | < 20 | 25.9 | < 20 | 49.4 | < 20 | < 20 | < 20 | < 20 | < 20 | < 20 | < 20 | < 20 | < 20 | 79.6 | 24.6 | < 20 | inhibition of growth at 10 µM (SR): 78.5%; growth inhibition (GI) (MDA-MB-468): Active; inhibition of growth at 10 µM (CAKI-1): 38%; inhibition of growth at 10 µM (A549): < 20%; inhibition of growth at 10 µM [2]: 27.3%; inhibition of growth at 10 µM (HCT-15): 24.5%; inhibition of growth at 10 µM (HL-60(TB)): < 20%; inhibition of growth at 10 µM (A498): < 20%; inhibition of growth at 10 µM (786-0): < 20%; inhibition of growth at 10 µM (NCI-H460): 27.3%; inhibition of growth at 10 µM (NCI-H322M): < 20%
